Results as given in paper PMC11402745 (Heliyon, 2024).
Read-outs that look alike come from different tables or passages of the source.

Tests used:
[1] = test system: Staphylococcus aureus TISTR746; assay: Agar disc diffusion, S. aureus; assay type: cell-based; conditions: S. aureus TISTR 746; extracts 500 mg/mL on disc; 37 °C, 24 h
Summary of the method: (§1)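 Bacteria suspended in 0.85 % saline to McFarland 0.5 (1.5 × 10^8 CFU/mL) and swabbed onto Mueller–Hinton agar. Sterile paper discs loaded with 10 μL of 500 mg/mL extract. Chloramphenicol positive control, DMSO negative control. Plates incubated aerobically at 37 °C for 24 h. Inhibition zones measured in mm with calipers; three independent experiments, mean ± SEM.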

[2] = test system: Escherichia coli TISTR1984; assay: Agar disc diffusion, E. coli; assay type: cell-based; conditions: E. coli TISTR 1984; extracts 500 mg/mL on disc; 37 °C, 24 h
Summary of the method: as §1

[3] = DPPH free radical scavenging assay; conditions: at 1 mg/mL
Summary of the method: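 Test compound mixed with 150 μM DPPH reagent, shaken immediately, then held 30 min in the dark at room temperature. Absorbance read at 520 nm. Trolox served as standard and positive control. Three independent experiments, mean ± SEM, one-way ANOVA vs diluent control.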

[4] = ABTS free radical scavenging assay; conditions: at 0.5 mg/mL
Summary of the method: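 Free-radical scavenging measured by mixing ABTS working solution with test compound, then incubating 10 min in the dark at room temperature. Absorbance read at 734 nm. Trolox served as standard and positive control. Three independent experiments, mean ± SEM, one-way ANOVA vs diluent control.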

RAW264.7 cells = assay: MTT cell viability, RAW264.7; assay type: cell-based, mouse; conditions: RAW cells, 24 h, compared to untreated cells
Summary of the method: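 RAW264.7 macrophages grown in DMEM/10 % FBS at 37 °C, 5 % CO2. Exposed 24 h to dexamethasone (0–100 μM) or LPS (0–100 ng/mL). Viability expressed relative to untreated cells.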

HEK293T cells = assay: MTT cell viability, HEK293T; assay type: cell-based, human
Summary of the method: (§2)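 Cells grown in DMEM/10 % FBS at 37 °C, 5 % CO2, seeded at 5 × 10^3 cells/well and left 24 h. Exposed to extracts (0–400 µg/mL) or cisplatin (0–400 µM) for 24, 48 or 72 h. MTT added for 2 h at 37 °C, formazan dissolved in DMSO, OD read at 570 nm. % viability and IC50 derived; three independent experiments, mean ± SEM.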

MCF10A cells = assay: MTT cell viability, MCF10A; assay type: cell-based, human
Summary of the method: as §2

MCF-7 cells [5] = assay: MTT cell viability, MCF-7; assay type: cell-based, human; conditions: MCF-7, MTT
Summary of the method: as §2

MDA-MB-231 cells [6] = assay: MTT cell viability, MDA-MB-231; assay type: cell-based, human; conditions: MDA-MB-231, MTT
Summary of the method: as §2

MCF-7 cells [7] = assay: Clonogenic cell survival assay, MCF-7; assay type: cell-based, human; conditions: cisplatin 100 μM, 24 h, p < 0.05 vs control
Summary of the method: (§3)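 Cells grown in DMEM/10 % FBS at 37 °C, 5 % CO2, seeded at 2 × 10^5 cells/well and left 24 h. Test compound or cisplatin added for 24 h. Cells trypsinised and reseeded at 1 × 10^3 cells/well without drug for 8–10 days. Fixed in cold methanol 45 min, stained with 0.5 % crystal violet 45 min. Colonies counted by light microscopy as % of untreated control; n = 3, one-way ANOVA.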

MDA-MB-231 cells [8] = assay: Clonogenic cell survival assay, MDA-MB-231; assay type: cell-based, human; conditions: cisplatin 100 μM, 24 h, p < 0.0001 vs control
Summary of the method: as §3

Molecule: O=C(N[C@H](CO)[C@H](O)c1ccc([N+](=O)[O-])cc1)C(Cl)Cl [CHL, Chloramphenicol]
- ZOI [1]: 29.75 ± 1.77 mm
- ZOI [2]: 29.75 ± 0.35 mm

Molecule: Cc1c(C)c2c(c(C)c1O)CCC(C)(C(=O)O)O2 (centres unmarked) [Trolox]
- DPPH radical inhibition rate [3]: 98.02 ± 0.21%
- ABTS radical inhibition rate [4]: 69.92 ± 3.08%

Molecule: lipopolysaccharide [LPS]
- cell viability (RAW264.7 cells; LPS at 0–12.5 ng/mL): unchanged

Molecule: N.N.[Cl][Pt][Cl] [cisplatin]
- IC50 (HEK293T cells; read-out: IC50 for 24 h, 24 h): 62.3 ± 3.1 µM
- IC50 (HEK293T cells; read-out: IC50 for 48 h, 48 h): 11.6 ± 1.3 µM
- IC50 (HEK293T cells; read-out: IC50 for 72 h, 72 h): 3.25 ± 0.88 µM
- IC50 (MCF10A cells; read-out: IC50 for 24 h, 24 h): 74.3 ± 3.24 µM
- IC50 (MCF10A cells; read-out: IC50 for 48 h, 48 h): 37.2 ± 2.72 µM
- IC50 (MCF10A cells; read-out: IC50 for 72 h, 72 h): 26.2 ± 1.66 µM
- IC50 (MCF-7 cells [5]; read-out: IC50 for 24 h, 24 h): 73.8 ± 3.24 µM
- IC50 (MCF-7 cells [5]; read-out: IC50 for 48 h, 48 h): 41.5 ± 2.8 µM
- IC50 (MCF-7 cells [5]; read-out: IC50 for 72 h, 72 h): 32.9 ± 2.63 µM
- IC50 (MDA-MB-231 cells [6]; read-out: IC50 for 24 h, 24 h): 46.7 ± 2.89 µM
- IC50 (MDA-MB-231 cells [6]; read-out: IC50 for 48 h, 48 h): 44.7 ± 2.86 µM
- IC50 (MDA-MB-231 cells [6]; read-out: IC50 for 72 h, 72 h): 33.3 ± 2.64 µM
- colony formation (MCF-7 cells [7]): significantly decreased
- colony formation (MDA-MB-231 cells [8]): significantly decreased

Molecule: C[C@@H]1C[C@H]2[C@@H]3CCC4=CC(=O)C=C[C@]4(C)[C@@]3(F)[C@@H](O)C[C@]2(C)[C@@]1(O)C(=O)CO [dexamethasone]
- cell viability (RAW264.7 cells; dexamethasone at 0–12.50 μM): unchanged
